Among the data in ChEMBL document CHEMBL1177748, “Homo- and heptanor-sterols and tremulane sesquiterpenes from cultures of Phellinus igniarius” (2010) are inhibition and Activity values, retold here.

Calls of active or inactive are those of the source. No cut-off for these calls is given here.

For test [1], the target named is T1, Tyrosine-protein phosphatase non-receptor type 1 (Homo sapiens) (UniProt P18031).
T1 sequence (whole entry): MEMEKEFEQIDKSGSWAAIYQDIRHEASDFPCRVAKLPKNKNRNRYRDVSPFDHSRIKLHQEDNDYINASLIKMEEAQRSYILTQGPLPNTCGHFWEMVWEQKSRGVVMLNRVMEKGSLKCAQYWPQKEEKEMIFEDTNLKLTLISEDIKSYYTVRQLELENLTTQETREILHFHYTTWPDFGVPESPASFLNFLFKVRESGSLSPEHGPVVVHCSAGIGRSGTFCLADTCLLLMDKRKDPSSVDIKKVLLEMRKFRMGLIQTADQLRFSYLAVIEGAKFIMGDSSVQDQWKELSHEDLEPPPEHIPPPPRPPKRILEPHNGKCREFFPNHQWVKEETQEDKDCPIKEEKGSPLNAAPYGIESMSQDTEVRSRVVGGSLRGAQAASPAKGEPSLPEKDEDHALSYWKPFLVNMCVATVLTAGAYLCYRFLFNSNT
In words: Inhibition of PTB1B at 10 uM.

The species named for the next test is Rattus norvegicus. The experiment in a line: Inhibition of platelet-activating factor-induced beta-glucuronidase release in rat PMNC at 10 uM. In kind it is functional.
Another test deals with Thoracic aorta. The experiment in a line: Vasodilating activity in Langendorff-perfused Sprague-Dawley rat thoracic aorta assessed as relaxation of phenylephrine-induced vasoconstriction at 10 uM relative to untreated control. More on the design: scale not given: the % may be the effect or the level left. The class given is functional. The essentials: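 Thoracic aortic rings were taken from Langendorff-perfused Sprague-Dawley rats weighing 200 ± 20 g. Rings were precontracted with phenylephrine, and isotonic tension was recorded. Compounds were tested at 10^-5 M. The relaxing rate was expressed as a percentage relative to the blank control.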

The test system of test [2] is Human immunodeficiency virus 1. In words: Antiviral activity against HIV1 assessed as inhibition of viral replication at 10 uM. In kind it is functional, organism-based.
A further test concerns PC-12. The experiment in a line: Neuroprotective activity against glutamate-induced neurotoxicity in rat PC12 cells at 10 uM. In kind it is functional, cell-based.
A further test has as its system Liver microsomes. In words: Antioxidant activity against Fe2+-cystine induced lipid peroxidation in rat liver microsomes at 10 uM. In kind it is functional. As to conditions: Microsome.

As for `C[C@H]1CCC2=C(COC2=O)[C@@]2(O)CC(C)(C)C[C@@H]12`, the inhibition result (in test [1]; in the test filed under Rattus norvegicus; in test [2]; with PC-12; with Liver microsomes) was “inactive” in each case. The Activity in the test on Thoracic aorta is 46.6%.
For `CC1(C)OCC2=CC[C@H]3C(C)(C)[C@@H](O)CC[C@]3(C)[C@H]2CO1`, the inhibition entry (in test [1]; in the test filed under Rattus norvegicus; in test [2]; in the test on PC-12; in the test with Liver microsomes) was “inactive” in each case. Besides, in the test with Thoracic aorta, the Activity came to 32.1%.
In the case of `COc1ccc(CCN(C)CCCC(C#N)(c2ccc(OC)c(OC)c2)C(C)C)cc1OC` (stereo not given) [VERAPAMIL], in the test on Thoracic aorta, the Activity stood at 83.3%.
Consider `C[C@H]1CC[C@H](CO)[C@H](CO)C2=C[C@@](C)(CO)C[C@H]21`, for which the inhibition result (in test [1]; in the test listed under Rattus norvegicus; in test [2]; in the test on PC-12; with Liver microsomes) was “inactive” in each case. Also, in the test with Thoracic aorta, the Activity is 45.4%.
Turning to `C[C@H]1CC[C@H](CO)[C@H](CO)C2=C[C@](C)(CO)C[C@H]21`, the inhibition entry (in test [1]; in the test listed under Rattus norvegicus; in test [2]; in the test with PC-12; in the test with Liver microsomes) was “inactive” in each case. Further, in the test with Thoracic aorta, the Activity turned out to be 35.7%.
